EBI2 block: blocks human EBI2 receptor beta-arrestin signaling; actives 0.81% (n = 360,000); EBI2 beta-arrestin recruitment, luminescence, 7a,25-OHC stimulated; inhibition, % at 5 µM; P32249; AID 651636; in the data active = inhibition above about 38%;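 also: enzyme fragment complementation signal reports receptor beta-arrestin coupling in cells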
MC4R antagonist: human MC4R antagonism in cAMP assay; P32245; MC4R-expressing cells, MTII-stimulated cAMP, LANCE TR-FRET; inhibition, % at 6.5 µM; actives 0.48% (n = 360,000); AID 540295;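 active = inhibition above its plate's cutoff, the mean of tested wells on that plate plus 3 SD, cut at about 29% in these data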
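System: U2OS cells stably expressing human melanocortin 4 receptor (MC4R). Reagent: Melanotan II challenge after compound preincubation. Doses: 6.5 µM. Times: 30-min compound, 1-h challenge, 1-h detection, room temperature. Measured by: TR-FRET with Eu-cAMP and labeled anti-cAMP, 671 nm. Replicates: singlicate.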
m5-HT2A agonist: activates the mouse 5-HT2A serotonin receptor | CHO-K1 mHTR2A beta-arrestin complementation, luminescence; percent of 30 µM serotonin response | activation, % at 7.6 µM | actives 0.66% (n = 360,000) | P35363 | AID 624169;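 active = activation above a run cutoff, the mean activation of all tested compounds plus 3 SD, cut at about 14% in these data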
MC4R ag barr: agonists of human melanocortin 4 receptor (MC4R) beta-arrestin | P32245 | AID 540308 | activation, % at 8.9 µM | U2OS MC4R beta-arrestin complementation, luminescence; percent of melanotan II response, DMSO zero | actives 0.98% (n = 360,000);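 active = activation above a per-plate cutoff, the mean activation of sample wells on that plate plus 3 SD, cut at about 8% in these data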
MC4R barr ag: human MC4R beta-arrestin agonism confirmation. shares compounds with MC4R ag barr. U2OS MC4R beta-arrestin recruitment, luminescence; scaled DMSO 0%, Melanotan II 100%. activation, % at 8.9 µM. actives 31% (n = 2,400);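 active = mean activation across replicates above the hit cutoff set in the earlier primary screen, cut at about 8% in these data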
MOR DOR agonist: OPRM1-OPRD1 heterodimer agonism counter-screen | actives 5.8% (n = 2,400) | U2OS PathHunter beta-arrestin, beta-gal luminescence; percent of deltorphin B response, DMSO zero | activation, % at 9.2 µM | shares compounds with MC4R ag barr;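 active = mean activation across replicates exceeds the hit threshold derived in the earlier primary screen, cut at about 18% in these data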
Target sequence (P35372 whole entry, looked up): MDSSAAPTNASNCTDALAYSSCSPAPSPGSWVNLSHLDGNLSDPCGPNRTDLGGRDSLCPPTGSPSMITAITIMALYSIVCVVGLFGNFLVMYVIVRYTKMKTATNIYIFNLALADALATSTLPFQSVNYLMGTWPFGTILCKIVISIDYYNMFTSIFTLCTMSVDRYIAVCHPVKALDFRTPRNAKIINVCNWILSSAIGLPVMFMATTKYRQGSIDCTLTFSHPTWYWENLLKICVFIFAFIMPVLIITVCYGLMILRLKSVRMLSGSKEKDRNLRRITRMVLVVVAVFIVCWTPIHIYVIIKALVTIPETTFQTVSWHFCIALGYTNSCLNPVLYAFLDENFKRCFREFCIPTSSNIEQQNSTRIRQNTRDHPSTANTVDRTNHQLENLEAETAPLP
Target sequence (P41143 whole entry, looked up): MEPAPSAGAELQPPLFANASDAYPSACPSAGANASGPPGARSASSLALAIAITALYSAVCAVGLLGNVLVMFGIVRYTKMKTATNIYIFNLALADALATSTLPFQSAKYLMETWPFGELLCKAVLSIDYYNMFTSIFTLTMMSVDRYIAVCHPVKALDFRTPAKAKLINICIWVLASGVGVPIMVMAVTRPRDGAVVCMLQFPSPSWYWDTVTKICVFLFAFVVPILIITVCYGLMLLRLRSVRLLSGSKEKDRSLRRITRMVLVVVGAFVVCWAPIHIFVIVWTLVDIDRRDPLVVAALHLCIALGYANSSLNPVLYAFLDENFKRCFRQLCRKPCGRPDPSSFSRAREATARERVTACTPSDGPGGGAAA
A number is an active result; – = inactive; · = no result shown. Sampled rows, rich in hits. Any-hit rate of the full collection: about 2.8%.

SMILES	EBI2 block	MC4R antagonist	m5-HT2A agonist	MC4R ag barr	MC4R barr ag	MOR DOR agonist
COc1cc(-c2cnc3c(NC=O)cc(-c4cccc(NC(C)=O)c4)cn23)cc(OC)c1OC	–	–	–	–	·	·
Cc1cc(C)c2nc(-n3nc(C)cc3N)cc(C)c2c1	–	–	–	15	–	–
CCCS(=O)(=O)NC(=O)C1(C)CCN(C(=O)c2ccc(OC)c(F)c2)C1 (stereo not given)	–	–	–	–	·	·
COC(=O)c1ccccc1NC(=O)COC(=O)/C=C/c1cccs1	–	–	–	20.2	–	–
CC(C)(C)NC(=O)CN(C(=O)CCC(=O)Nc1nccs1)c1ccccc1F	–	–	–	12	–	–
COc1cccc(CC2(CO)CCCN(Cc3[nH]c4ccc(C)cc4c3C)C2)c1 (stereo not given)	–	–	–	11	19	–
NC(=O)C1CCCN(C(=O)c2[nH]c(C(F)(F)F)nc2-c2ccccc2)C1 (stereo not given)	–	·	–	·	·	·
Clc1ccc(/C=C/c2nc3ccccc3[nH]2)cc1	–	–	–	–	·	·
COc1ccc(-c2sc3ccc(N4CCOCC4)cc3c2C#CC(C)(C)O)cc1	–	–	–	23	–	–
CCn1c(SCC(=O)Nc2ccc3c(c2)oc2ccccc23)nnc1-c1ccc(N)cc1	–	–	–	15	16	19
COc1ccc(CCNC(=O)c2c(O)c3c([nH]c2=O)CCCC3)cc1	–	–	–	10	8.6	–
Cc1cccc(-c2cc3c(nn2)-c2ccccc2C3=O)c1	–	–	–	–	·	·
O=C(NC1CC1)c1cccc(NC(=O)C2CCN(S(=O)(=O)c3ccccc3C(F)(F)F)CC2)c1	–	–	–	–	·	·
CCCCCC(=O)N1C[C@H](n2cc(-c3ccc(F)cc3)nn2)[C@@H](O)C[C@@H]1c1ccc(OC)cc1	–	–	–	–	·	·
C=CCNc1nc(C(F)(F)F)nc2c1nnn2Cc1ccccc1Cl	–	–	–	12	–	–
CCCCC[C@@H](C)N1C[C@H](COCc2ccccc2)Oc2cc(N3CC[C@H](N(C)C)C3)ccc2S1(=O)=O	–	·	–	·	·	·
Cc1ccc2c(c1)c1c(n2CC(O)Cn2c(C)nc3ccccc32)CCCC1 (stereo not given)	–	–	–	9.6	–	–
O=C(COC(=O)/C=C/c1ccccc1Cl)NCCc1ccc(Cl)cc1Cl	–	–	–	9.9	–	–
COCCCn1c(=O)/c(=C\c2ccc(OC(F)F)c(OC)c2)s/c1=C(/C#N)C(N)=O	–	–	–	12	–	–
CCc1ccc(OCCNC(=O)OCc2ccccc2)cc1	–	–	–	10.0	–	–
COC(=O)c1ccc(C(=O)OC)c(NC(=O)CN2CCN(c3ccccc3)CC2)c1	–	–	–	15	14	–
Cc1c(C(=O)Nc2ccc(-c3nnc4n3CCCCC4)cc2)oc2c1ccc1ccccc12	–	–	–	11.4	–	–
CCc1nc2c(OCCn3cccc3)cccn2c1N(C=O)Cc1ccccc1	–	–	–	–	·	·
Cn1ncc(Br)c1NC(=O)Nc1ccc(Cl)cc1	–	–	–	–	·	·
CCNC(=S)N/N=C/c1c(C)nn(-c2cccc(Cl)c2)c1Cl	–	–	–	21	–	–
SMILES	EBI2 block	MC4R antagonist	m5-HT2A agonist	MC4R ag barr	MC4R barr ag	MOR DOR agonist
Cc1ccc(S(=O)(=O)N2CCCN(S(=O)(=O)c3ccc(C(F)(F)F)cc3)CC2)cc1	–	–	–	28	14	30
CCc1c(C(=O)Nc2cc(C)ccc2OC)[nH]c(C)c1C(C)=O	–	–	–	11.4	10.5	–
COc1c(C(=O)Nc2ccc(Br)cn2)ccc2ccccc12	–	–	–	12	–	–
COc1cc(NC(=O)c2cc3ccccc3o2)c(OC)cc1Cl	–	–	–	13.1	–	–
COc1ccc(C(=O)Nc2ccc(S(=O)(=O)N3CCCC3)cc2)cc1[N+](=O)[O-]	–	–	–	–	·	·
NC(=O)Nc1cc(Cl)ccc1Cl	–	–	–	–	·	·
O=C(/C=C/c1cccs1)Nc1ccc([N+](=O)[O-])cc1	–	–	–	–	·	·
CSc1nc2nccc(-c3ccc(-c4ccccc4)cc3)n2n1	–	–	–	10.7	–	–
CC(C)c1ccc(CC(=O)N2CCC2(C)C(=O)Nc2ccc3c(c2)OCCO3)cc1 (stereo not given)	–	–	–	–	·	·
O=C(Nc1cc(Cl)ccn1)C1(c2ccccc2)CC1(Cl)Cl (stereo not given)	–	–	–	11.2	–	–
CCCCCc1c(CC)ncn1CCc1ccccc1OC	–	·	–	·	·	·
CCOC(=O)C1CCN(C(=O)COc2cccc(C)c2)CC1	–	–	–	–	·	·
CC(C)(C)c1ccc(C(=O)N2CCN(C(=O)c3ccco3)CC2)cc1	–	–	–	–	·	·
C[C@H]1CN([C@@H](C)CO)S(=O)(=O)c2ccc(Br)cc2O[C@H]1CN(C)C(=O)CCN1CCCCC1	–	–	–	–	·	·
CCOC(=O)N1CCN(S(=O)(=O)c2c(C)cc(C)cc2C)CC1	–	–	–	–	·	·
CCc1nc2ccc(C(=O)NCc3cccs3)cn2c1N(C)Cc1nccs1	–	–	–	–	·	·
CC1=C(C(=O)N2CCCCCC2)CC(CC(=O)NCc2cccs2)C(=O)N1Cc1ccccc1 (stereo not given)	–	·	–	·	·	·
OC(c1cccc(F)c1)c1ncc(-c2ccc(Oc3ccccc3)cc2)[nH]1 (stereo not given)	–	–	–	10	–	–
COc1cccc(OCC(=O)NN=C2c3ccccc3-c3ccccc32)c1	–	–	–	65	–	–
COc1ccc(N2CCN(c3cc(C)c4ccccc4n3)CC2)cc1	–	–	–	16	–	–
O=C(Nc1ccccc1Oc1ccccc1)[C@@H]1O[C@H](CO)[C@H](O)[C@H](O)[C@H]1O	–	–	–	–	·	·
COc1ccc(Nc2oc(-c3ccc(OC)cc3)nc2C#N)cc1	–	–	–	–	·	·
O=C1NC[C@H](CCCCN2C[C@H](Cc3ccc(O)cc3)N(CCc3ccccc3)C(=O)C2=O)N(CCc2ccc(O)cc2)C1=O	–	·	–	·	·	·
C=C1C[C@@H]2C[C@@H]2CN(S(=O)(=O)c2ccc(C)cc2)[C@@H]1c1ccco1	–	·	–	·	·	·
COc1ccc2c(c1)CCc1c(C(=O)NCCc3ccc(OC)c(OC)c3)noc1-2	–	–	–	20	–	–
Cc1ccc(Cn2cc(CN3CC(N4CCCC4)CS3(=O)=O)nn2)cc1 (stereo not given)	–	·	–	·	·	·
COc1ccc2oc(=O)c(C(=O)OCc3ccccc3)cc2c1	–	–	–	–	·	·
CCC(=O)N1Cc2cc(C(=O)NCC(F)(F)F)nc(-c3cccc(-c4cncnc4)c3)c2[C@H]1CCO	–	·	–	·	·	·
